Hits are enriched below; roughly 2.3% of the tested compounds scored in any of these assays.
SR-BI HDL uptake: inhibitors of mouse SR-BI mediated HDL lipid uptake. Q61009. ldlA[mSR-BI] CHO cells, DiI-HDL uptake fluorescence, 3 h. inhibition, % at 12.5 µM. 0.96% of 320,000 active;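 active means mean replicate inhibition of at least 70% and a set share of replicates each scoring 70 or more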
Target sequence (Q61009 whole entry, looked up): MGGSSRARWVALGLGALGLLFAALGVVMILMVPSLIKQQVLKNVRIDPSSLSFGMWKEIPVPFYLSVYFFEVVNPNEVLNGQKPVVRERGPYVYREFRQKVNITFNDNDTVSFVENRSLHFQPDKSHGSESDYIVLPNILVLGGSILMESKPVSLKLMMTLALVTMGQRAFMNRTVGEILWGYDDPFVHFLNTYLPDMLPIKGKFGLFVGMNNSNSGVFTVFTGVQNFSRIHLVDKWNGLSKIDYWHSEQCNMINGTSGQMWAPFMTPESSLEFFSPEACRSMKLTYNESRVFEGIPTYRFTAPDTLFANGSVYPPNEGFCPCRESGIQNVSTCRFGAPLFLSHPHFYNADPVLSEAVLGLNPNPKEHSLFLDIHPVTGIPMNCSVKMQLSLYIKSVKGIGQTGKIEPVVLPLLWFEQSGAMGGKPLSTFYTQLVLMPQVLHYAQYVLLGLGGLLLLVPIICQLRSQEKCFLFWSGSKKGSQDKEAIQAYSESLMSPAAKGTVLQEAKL
CAL PDZ FP-1: blocks peptide binding to human CAL PDZ domain; 0.02% of 330,000 active; inhibition, % at 20 µM; Q9HD26; AID 504414; purified CAL PDZ, TMR-peptide fluorescence polarization, 1 h;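 active means highest replicate inhibition of at least 40%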
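Material: tagged CAL PDZ domain; buffer or medium: 25 mM sodium phosphate pH 7.4, 150 mM NaCl, TCEP, IgG, Thesit; compound dosing: single point, 20 µM; schedule: 1 h incubation at room temperature before polarization reading; measured by: FP readout, S and P plane fluorescence; read-out basis: percent inhibition from loss of millipolarization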
SR-BI DiI-HDL act: enhances SR-BI lipid uptake from DiI-HDL; CHO ldlA[mSR-BI] cells, DiI-HDL uptake fluorescence, 3 h; 100 = double the neutral-control signal; activation, % at 12.5 µM; 0.096% of 320,000 active; AID 504775;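 active means mean replicate activation of at least 60% and every replicate at or above 60%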
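Test system: SR-BI-overexpressing, LDLR-lacking CHO cells; Also added: labelled HDL, 10 µg/mL; Measured by: bottom-read cell fluorescence after medium removal, ex 550/em 595 nm; Timing: 3 h uptake period with compound, 37 °C; Buffer or medium: F12, 0.5% BSA, 25 mM HEPES; Doses: single compound concentration, delivered by pin transfer.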
CAL PDZ FP-2: inhibitors of human CAL PDZ peptide binding; purified CAL PDZ, TMR-peptide fluorescence polarization, 1 h; inhibition, % at 24.9 µM; 0.92% of 300,000 active;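 active means mean inhibition of at least 30% with at least half of replicates also reaching 30%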
ATG4B inhibitor: blocks human ATG4B protease cleavage of LC3 substrate; Q9Y4P1; ATG4B cleavage of LC3-PLA2, NBD-HPC fluorescence, 1 h; inhibition, % at 8.33 µM; 0.51% of 340,000 active; in the data active means inhibition above about 40%
ATG4B confirm: confirmation of human ATG4B inhibitors. ATG4B protease fluorescent substrate cleavage assay. 92% of 320 active. shares compounds with ATG4B inhibitor. inhibition, % at 8.33 µM; in the data active means inhibition above about 39%
PLA2 counter: PLA2 (human) inhibition in ATG4B counter-screen; shares compounds with ATG4B inhibitor; purified PLA2, NBD-C6-HPC fluorescence, 45 min; inhibition, % at 8.33 µM; 66% of 1,600 active; AID 588402; in the data active means inhibition above about 50%
Target sequence (P04054 whole entry, looked up): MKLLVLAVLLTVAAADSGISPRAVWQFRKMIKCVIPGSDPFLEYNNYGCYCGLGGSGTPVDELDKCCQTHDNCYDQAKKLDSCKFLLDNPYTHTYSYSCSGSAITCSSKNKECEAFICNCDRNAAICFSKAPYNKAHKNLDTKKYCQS
Large screens that a line does not name were inactive (follow-up assays come after a bar, where shown).

Cc1ccc(CC(=O)Nc2nccs2)cc1	none (no result: CAL PDZ FP-2)
O=C(Cc1ccccc1)NN=Cc1ccccc1	none
Cc1c(C(=O)Nc2nccs2)sc2nc(-c3cccs3)cc(C(F)(F)F)c12	ATG4B inhibitor 49.5 (no result: CAL PDZ FP-2) | PLA2 counter inactive
CC(=O)c1c(C)[nH]c(C(=O)Nc2ccc(C)c(C)c2)c1C	none
CCCc1cc(=O)[nH]c(SCc2cc(Cl)ccc2OC(F)F)n1	ATG4B inhibitor 56.9 | ATG4B confirm 51.8 | PLA2 counter inactive
O=C(N/N=C/c1cccc(O)c1)c1ccc(COc2cccc3cccnc23)cc1	none (no result: CAL PDZ FP-2)
COc1ccc(Cl)cc1NS(=O)(=O)c1c(C)[nH]c(C)c1C(=O)N1CCCCC1	none (no result: CAL PDZ FP-2)
Cc1cc(C(=O)NNC(=O)Nc2ccc(Cl)cc2)no1	none (no result: CAL PDZ FP-2)
O=C(Cc1cn(Cc2cccc(Cl)c2)c2ccccc12)N1CCCCCC1	ATG4B inhibitor 50 | PLA2 counter inactive
CCCc1nc(SCC(=O)NC2CC2)c2c(C)c(C)sc2n1	none
O=C(COC(=O)CCc1nc2ccccc2n1-c1ccccc1)Nc1cccc(Cl)c1	none
CCN(CC(=O)Nc1ccc(NC(C)=O)cc1)C(=O)c1ccccc1CCc1ccccc1	none
C=CCn1c(COc2ccccc2-c2ccccc2)nnc1SCC(=O)NC(=O)NCc1ccco1	ATG4B inhibitor 75 | PLA2 counter 85
O=C(Nc1nc(-c2ccccc2)cs1)c1cccc([N+](=O)[O-])c1C(=O)O	ATG4B inhibitor 55 | PLA2 counter 65
CCOC(=O)c1cc(-c2ccccc2)sc1NC(=O)c1ccc(OC)cc1	none (no result: SR-BI HDL uptake, CAL PDZ FP-1, SR-BI DiI-HDL act, CAL PDZ FP-2)
Cc1ccc(S(=O)(=O)N(C)c2ccc(OCC(=O)Nc3ccc(S(C)(=O)=O)cc3)cc2)cc1	none
Nc1c(S(=O)(=O)O)cc(NC(=O)c2ccccc2)c2c1C(=O)c1ccccc1C2=O	ATG4B inhibitor 76 | PLA2 counter 68
O=C(Nc1ccccc1)Nc1nc(-c2ccc(Cl)cc2)cs1	none
CCOC(=O)CSc1nnc(CNC(=O)c2ccc([N+](=O)[O-])cc2)n1C	none
Oc1ccc2ccccc2c1/C=N/Nc1nnc(-c2ncc[nH]2)c2ccccc12	SR-BI HDL uptake 136, ATG4B inhibitor 48 | ATG4B confirm 49 | PLA2 counter inactive
COC1=CC(=O)C(O)=C(CCCCCCC/C=C/CCCCCCCC2=C(O)C(=O)C=C(OC)C2=O)C1=O	ATG4B inhibitor 52 | PLA2 counter 78
COc1ccc2c(c1)-c1c(sn(-c3ccccc3)c1=S)C(C)(C)N2	none
O=C1/C(=C/C=C/c2ccco2)SC(=S)N1NS(=O)(=O)c1ccccc1	ATG4B inhibitor 78.3 | ATG4B confirm 41.2 | PLA2 counter inactive
CC(=O)c1ccc(NC(=O)c2ccc(-n3cnnn3)cc2)cc1	none
O=[N+]([O-])c1ccc(O)c(C=Nc2ccc3nc(-c4ccccc4)[nH]c3c2)c1	ATG4B inhibitor 42 | PLA2 counter inactive
C=CC[C@H](CC(=O)N(CCO)Cc1ccccc1)C(=O)N[C@H](C)COC(=O)[C@@H](CC=C)CC(=O)OC(C)(C)C	none
O=C(N/N=C/c1c[nH]c2ccc(Br)cc12)c1ccc2c(c1)OCO2	none
Cc1ccc(OCc2nnc(SCC(=O)c3ccccc3)n2Cc2ccco2)cc1	ATG4B inhibitor 60 | PLA2 counter 63
O=C1C(=O)N(C/C=C/c2ccccc2)c2ccccc21	ATG4B inhibitor 49 | PLA2 counter 54
COc1cc2c(cc1NC(=O)COC(=O)[C@@H](NS(=O)(=O)c1ccccc1)C(C)C)oc1ccccc12	ATG4B inhibitor 76 (no result: CAL PDZ FP-2) | PLA2 counter 83
CCc1ccc(-n2cccc2/C=C2/C(=N)N3C(=NC2=O)SN=C3S(C)(=O)=O)cc1	ATG4B inhibitor 45.2 | ATG4B confirm 67.7 | PLA2 counter inactive
Cc1ccc(-c2cc(-c3ccccc3Cl)[nH]n2)c(O)c1	ATG4B inhibitor 68 | PLA2 counter 77
COc1c(/C=N/NC(=O)[C@H]2C[C@@H]2c2ccccc2)c(CCN(C)C(C)=O)cc2c1OCO2	none (no result: SR-BI HDL uptake, SR-BI DiI-HDL act)
O=C(c1ccco1)N1CCN(C/C=C/c2ccccc2)CC1	none
Cc1ccc(S(=O)(=O)Oc2ccc(/C=C3/C(=N)N4C(=NC3=O)SN=C4S(C)(=O)=O)cc2)cc1	ATG4B inhibitor 54.4 | PLA2 counter 66.7
Oc1c(Br)cc(Br)cc1/C=N/n1c(-c2ccccc2)n[nH]c1=S	ATG4B inhibitor 42 | ATG4B confirm 45 | PLA2 counter inactive
O=C(c1nn(Cc2ccccc2)c(=O)c2ccccc12)N1CCN(C/C=C/c2ccccc2)CC1	ATG4B inhibitor 49 | PLA2 counter 55
CCCCn1c(SCC(=O)Nc2cc(C)[nH]n2)nc2ccsc2c1=O	ATG4B inhibitor 45 | ATG4B confirm 56 | PLA2 counter inactive
O=C(CSc1cccc(C(F)(F)F)c1)Nc1ccc(Cl)cc1Cl	none
CCN(c1ccc(OC)cc1)S(=O)(=O)N1CCCC(C(=O)NCc2ccccc2Br)C1 (configuration not stated)	ATG4B inhibitor 57 | PLA2 counter 58
COC(=O)c1ccc(N2CCN(C)CC2)c(NC(=O)c2cccs2)c1	none
NC(=O)/C(=C\c1ccccc1)NC(=O)/C=C/c1ccccc1	ATG4B inhibitor 45.6 (no result: CAL PDZ FP-2) | ATG4B confirm 75.5 | PLA2 counter inactive
Cc1cc(C)cc(NC(=O)N2CCN(C/C=C/c3ccccc3)CC2)c1	none
CC(=O)Nc1ccc(S(=O)(=O)Nc2nc3ccccc3nc2Nc2ccc3ccccc3c2)cc1	ATG4B inhibitor 48 | PLA2 counter 58
O=C(c1ccc(Cl)c(S(=O)(=O)N2CCc3ccccc3C2)c1)N1CCN(c2ccccc2)CC1	none
COc1ccc(C)c2sc(=NC(=O)c3ccc(C(C)=O)cc3)n(C)c12	none (no result: SR-BI HDL uptake, SR-BI DiI-HDL act)
CCOC(=O)C1=C(COC(=O)CCNS(=O)(=O)c2ccc(C)c(C)c2)NC(=O)NC1C (configuration not stated)	none
O=C1CN(c2nc(-c3cccs3)nc3sc4c(c23)CCCC4)CCN1	ATG4B inhibitor 75.8 | PLA2 counter 87.1
CCCc1cc(=O)[nH]c(SCc2ccc(Cl)cc2)n1	none
O=C(Nc1ccc2c(c1)OCCO2)c1ccccn1	none
